Experimental data as given in ChEMBL document CHEMBL1146556, “Acetophenone derivatives from Acronychia pedunculata” (J Nat Prod, 2003).

Tested on: Radical scavenging activity
Assay: Antioxidant activity assessed as DPPH radical scavenging activity after 30 mins
Format: functional
Summary of the method: (§1)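 Radical scavenging was read as percent inhibition after a 30 min incubation.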

Point of comparison: VITAMIN E, IC50 8.3 µM. Against it:
- COc1c(CC=C(C)C)c(O)c([C@H](CC(C)C)c2c(O)c(CC=C(C)C)c(O)c(C(C)=O)c2O)c(O)c1C(C)=O [ACROVESTONE] — 59-fold higher, 493 µM

Biological target: T1, Tyrosinase (Homo sapiens, UniProt P14679)
T1 sequence (P14679 whole entry): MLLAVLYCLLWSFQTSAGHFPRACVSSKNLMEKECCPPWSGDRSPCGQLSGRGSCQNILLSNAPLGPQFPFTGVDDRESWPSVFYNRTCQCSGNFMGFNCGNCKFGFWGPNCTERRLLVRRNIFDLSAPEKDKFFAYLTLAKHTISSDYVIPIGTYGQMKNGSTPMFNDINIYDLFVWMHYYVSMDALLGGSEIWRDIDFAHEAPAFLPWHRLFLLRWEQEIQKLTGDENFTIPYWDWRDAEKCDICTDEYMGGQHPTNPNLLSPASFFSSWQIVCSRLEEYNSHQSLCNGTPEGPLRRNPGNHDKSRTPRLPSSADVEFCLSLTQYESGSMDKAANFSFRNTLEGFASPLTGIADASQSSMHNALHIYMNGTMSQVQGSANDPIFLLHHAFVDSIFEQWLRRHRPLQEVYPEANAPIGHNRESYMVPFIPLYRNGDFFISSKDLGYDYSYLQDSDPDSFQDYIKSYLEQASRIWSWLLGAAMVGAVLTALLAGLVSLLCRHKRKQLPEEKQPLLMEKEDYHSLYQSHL
Assay: Inhibition of tyrosinase

In the case of `COc1c(CC=C(C)C)c(O)c([C@H](CC(C)C)c2c(O)c(CC=C(C)C)c(O)c(C(C)=O)c2O)c(O)c1C(C)=O` [ACROVESTONE], the IC50 is reported as 333 µM.

Biological target: T2, Tyrosinase (Homo sapiens) (UniProt P14679)
T2 sequence (whole entry): T1 sequence (P14679 whole entry)
Assay: Inhibition of tyrosinase at 500 uM

Point of comparison: `COc1c(CC=C(C)C)c(O)c(C=O)c(O)c1C(C)=O`, inhibition 11.8%. Against it:
- COc1c(CC=C(C)C)c(O)c(C(=O)CC(C)C)c(O)c1C(C)=O — higher, 16.8%
- COc1c(CC=C(C)C)c2c(c(O)c1C(C)=O)C=CC(C)(C)O2 — lower, 2.5%
- C=C(C)C(O)Cc1c(O)cc(O)c(C(C)=O)c1OC (stereo not drawn) — lower, 8.1%
- COc1c(CC=C(C)C)c2c(c(O)c1C(C)=O)C[C@H](C(C)(C)O)O2 — lower, 6.5%

Tested on: Radical scavenging activity
Assay: Antioxidant activity assessed as DPPH radical scavenging activity at 500 uM after 30 mins
Format: functional
Summary of the method: as §1

Point of comparison: `COc1c(CC=C(C)C)c(O)c(C(=O)CC(C)C)c(O)c1C(C)=O`, inhibition 8.3%. Against it:
- COc1c(CC=C(C)C)c(O)c(C=O)c(O)c1C(C)=O — lower, 3.1%
- COc1c(CC=C(C)C)c2c(c(O)c1C(C)=O)C=CC(C)(C)O2 — lower, 2.9%
- C=C(C)C(O)Cc1c(O)cc(O)c(C(C)=O)c1OC (stereo not drawn) — higher, 10.3%
- COc1c(CC=C(C)C)c2c(c(O)c1C(C)=O)C[C@H](C(C)(C)O)O2 — lower, 5.3%
